Data from ChEMBL document CHEMBL4130606, “Ophiobolins from the Mangrove Fungus Aspergillus ustus” (J Nat Prod, 2018).
Structures can show the parent of a compound that is named as a salt. Activity calls are given as the source filed them. No cut-off for these calls is given here.

Key:
NCI/ADR-RES = assay: Cytotoxicity against human MCF7/ADR cells after 72 hrs by MTT assay; assay type: functional, cell-based
In short: (§1)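 MTT viability assay on human cell lines, with values given as IC50. Lines used: gemcitabine-resistant pancreatic cancer G3K, breast adenocarcinoma MCF-7, its adriamycin-resistant subline MCF-7/Adr, triple-negative breast cancer MDA-MB-231, nontumorigenic breast epithelial MCF10A, non-small-cell lung cancer A549, and promyelocytic leukemia HL-60.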

MDA-MB-231 = assay: Cytotoxicity against human MDA-MB-231 cells after 72 hrs by MTT assay; assay type: functional, cell-based; details: MDA-MB-231, 72 h
MCF7 = assay: Cytotoxicity against human MCF7 cells after 72 hrs by MTT assay; assay type: functional, cell-based; details: MCF7, 72 h; in short: as §1
[1] = Cytotoxicity against human G3K cells after 72 hrs by MTT assay; assay type: functional, cell-based; in short: as §1
A549 = assay: Cytotoxicity against human A549 cells after 72 hrs by MTT assay; assay type: functional, cell-based; details: A549, 72 h; in short: as §1
HL-60 = assay: Cytotoxicity against human HL60 cells after 72 hrs by MTT assay; assay type: functional, cell-based; details: HL-60, 72 h; in short: as §1
Bacillus subtilis = assay: Antimicrobial activity against Bacillus subtilis ATCC 6051 at 1 ug after 24 hrs by paper disc agar diffusion method; assay type: functional, organism-based
Klebsiella aerogenes = assay: Antimicrobial activity against Enterobacter aerogenes ATCC 13048 at 1 ug after 24 hrs by paper disc agar diffusion method; assay type: functional, organism-based
Escherichia coli = assay: Antimicrobial activity against Escherichia coli ATCC 11775 at 1 ug after 24 hrs by paper disc agar diffusion method; assay type: functional, organism-based; details: DSM 30083 = JCM 1649 = ATCC 11775
Candida albicans = assay: Antimicrobial activity against Candida albicans ATCC 10231 at 1 ug after 24 hrs by paper disc agar diffusion method; assay type: functional, organism-based
Pseudomonas aeruginosa = assay: Antimicrobial activity against Pseudomonas aeruginosa ATCC 10145 at 1 ug after 24 hrs by paper disc agar diffusion method; assay type: functional, organism-based
MCF-10A = assay: Cytotoxicity against human MCF10A cells after 72 hrs by MTT assay; assay type: functional, cell-based; in short: as §1

Row | SMILES | IC50 (NCI/ADR-RES) [µM] | IC50 (MDA-MB-231) [µM] | IC50 (MCF7) [µM] | IC50 [1] [µM] | IC50 (A549) [µM] | IC50 (HL-60) [µM] | Activity (Bacillus subtilis) | Activity (Klebsiella aerogenes) | Activity (Escherichia coli) | Activity (Candida albicans) | Activity (Pseudomonas aeruginosa) | IC50 (MCF-10A) [µM]
1 | CO[C@H]1C[C@H]2[C@@H]([C@@H](C)/C=C\C=C(C)C)CC[C@]2(C)C[C@H]2[C@H]3C1=CO[C@H]3C[C@@]2(C)O | > 40 | > 40 | > 40 | > 20 |  |  |  |  |  |  |  | 
2 | CC(C)=C/C=C\[C@H](C)[C@H]1CC[C@]2(C)C[C@H]3[C@@H]4/C(=C\C[C@@H]12)CO[C@@H]4C[C@@]3(C)O | > 40 | > 40 | > 40 | > 20 |  |  |  |  |  |  |  | 
3 | CC1=CC(=O)[C@H]2/C(C=O)=C\C[C@H]3[C@@H]([C@@H](C)/C=C\[C@@H](O)C(C)(C)O)CC[C@]3(C)C[C@H]12 |  |  |  |  | 33.8 | 7.2 |  |  |  |  |  | 
4 | CC(C)=C/C=C\[C@H](C)[C@H]1CC[C@]2(C)C[C@H]3[C@@H]4/C(=C\C[C@@H]12)C(=O)O[C@]4(O)C[C@@]3(C)O | > 40 | > 40 | > 40 | > 20 |  |  | inactive | inactive | inactive | inactive | inactive | 
5 | CO[C@@H]1O[C@@]2(OC)C[C@@](C)(O)[C@H]3C[C@@]4(C)CC[C@H]([C@@H](C)/C=C\C=C(C)C)[C@@H]4C/C=C/1[C@H]32 |  |  |  |  | 0.6 | 0.8 | inactive | inactive | inactive | inactive | inactive | 
6 | CC(C)=C/C=C\[C@H](C)[C@H]1CC[C@]2(C)C[C@H]3[C@H](C(=O)C[C@@]3(C)O)/C(C=O)=C\C[C@@H]12 | 4.1 | 5.9 | 5.1 | > 20 |  |  |  |  |  |  |  | 8.4
7 | CC(C)=C/C=C\[C@H](C)[C@H]1CC[C@]2(C)CC3=C(C(=O)C[C@H]3C)/C(CO)=C\C[C@@H]12 | > 40 | > 40 | > 40 | > 20 |  |  |  |  |  |  |  | 
8 | CO[C@H]1O[C@@]2(OC)C[C@@](C)(O)[C@H]3C[C@@]4(C)CC[C@H]([C@@H](C)/C=C\C=C(C)C)[C@@H]4C/C=C/1[C@H]32 [OPHIOBOLIN O] |  |  |  |  | 2.4 | 1.7 | inactive | inactive | inactive | inactive | inactive | 
9 | COc1cccc2c1C(=O)c1c(O)c3c(c(O)c1C2=O)C[C@@](O)(C(=O)CO)C[C@@H]3O[C@H]1C[C@H](N)[C@H](O)[C@H](C)O1 [DOXORUBICIN HYDROCHLORIDE] | 2.9 |  | 0.1 | 45 |  |  |  |  |  |  |  | 0.2
10 | CC(C)=C/C=C\[C@H](C)[C@H]1CC[C@]2(C)C[C@@H]3C(C)=CC(=O)[C@@H]3/C(C=O)=C\C[C@@H]12 | 34.6 | 14.1 | 22.9 | 9.5 |  |  |  |  |  |  |  | > 40
11 | CC(C)=C/C=C\[C@H](C)[C@H]1CC[C@]2(C)CC3=C(C(=O)C[C@H]3C)/C(C=O)=C\C[C@@H]12 | > 40 | 39.8 | > 40 | > 20 |  |  |  |  |  |  |  | 
12 | CC(C)=C/C=C\[C@H](C)[C@H]1CC[C@]2(C)C[C@@H]3C(C)=CC(=O)[C@H]3/C(CO)=C\C[C@@H]12 | > 40 | > 20 | > 40 | 1.9 | > 50 | > 50 | inactive | inactive | inactive | inactive | inactive | 
13 | CO[C@H]1O[C@]2(OC)C[C@@](C)(O)[C@H]3C[C@@]4(C)CC[C@H]([C@@H](C)/C=C\C=C(C)C)[C@@H]4C/C=C/1[C@@H]32 | 7.9 | 21.4 | 9.4 | > 20 |  |  | inactive | inactive | inactive | inactive | inactive | > 40
14 | CC(C)=C/C=C\[C@H](C)[C@H]1CC[C@]2(C)C[C@H]3[C@H]4/C(=C\C[C@@H]12)C(=O)O[C@H]4C[C@@]3(C)O | > 40 | > 40 | > 40 | > 20 | > 50 | > 50 | inactive | inactive | inactive | inactive | inactive | 
15 | CC(C)=C/C=C\[C@H](C)[C@H]1CC[C@]2(C)C[C@H]3[C@@H](C(=O)C[C@@]3(C)O)/C(C=O)=C\C[C@@H]12 | 26.1 | 4.1 | 12.8 | 6.8 |  |  | inactive | inactive | inactive | inactive | inactive | > 40
16 | CC(C)=C/C=C\[C@H](C)[C@H]1CC[C@]2(C)C[C@H]3[C@H](C(=O)C[C@@]3(C)O)/C(C)=C\C[C@@H]12 |  |  |  |  | 15.1 | 7 |  |  |  |  |  | 
17 | CC(C)=C/C=C\[C@H](C)[C@H]1CC[C@]2(C)C[C@@H]3C(C)=CC(=O)[C@H]3/C(C=O)=C\C[C@@H]12 | 35.4 | 11.6 | 15.4 | 16.8 |  |  | inactive | inactive | inactive | inactive | inactive | > 40
18 | CO[C@@H]1O[C@]2(OC)C[C@@](C)(O)[C@H]3C[C@@]4(C)CC[C@H]([C@@H](C)/C=C\C=C(C)C)[C@@H]4C/C=C/1[C@@H]32 | 5.4 | 18.5 | 13.2 | 19.1 |  |  | inactive | inactive | inactive | inactive | inactive | > 40
